# From PubChem
# N-glyco inh = increase of ERlucT glycosylation luciferase signal, primary screen, N-linked glycosylation inhibitor project, D54 ERlucT cells, luminescence, set 2; AID 588692, 2011; reporter increase, % at 12.5 µM; 0.23% of 360,000 active; D54 ERlucT glycosylation luciferase reporter, 24 h; percent of 100 nM tunicamycin response;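 active means mean luciferase reporter signal, scaled so untreated is 0 and the glycosylation-blocking control 100, at or above a set limit in every replicate; inconclusive means mean reaches the limit but not every replicate does; inactive means mean below the limit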;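 further: luciferase carries N-glycosylation sites so blocking glycosylation raises the light; 0% = median of neutral control wells and 100% = median of 100 nM tunicamycin wells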
# ALR inh = inhibitors of human ALR sulfhydryl oxidase, primary screen, biochemical, H2O2 detection, HRP-luminol luminescence, single point; 3.8% of 290,000 active; purified ALR, DTT oxidation; inhibition, % (test concentration not listed);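 active means mean replicate inhibition above about 79%, with every replicate also reaching it, limit read from the data; inconclusive means only one of the two criteria met; inactive means mean below limit and not every replicate reaching it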
# Target sequence (P55789 whole entry, looked up): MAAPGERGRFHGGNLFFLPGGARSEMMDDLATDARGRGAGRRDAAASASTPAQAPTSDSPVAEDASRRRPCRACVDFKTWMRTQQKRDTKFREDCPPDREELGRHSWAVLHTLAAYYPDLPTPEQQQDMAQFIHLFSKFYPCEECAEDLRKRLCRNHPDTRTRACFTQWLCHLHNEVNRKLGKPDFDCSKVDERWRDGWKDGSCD
# T cell modulator = modulators of CD8 T cell-vesicle binding, primary screen, mouse 2C CD8+ T cells, flow cytometry | response (vesicle binding), % at 7 µM | AID 2052, 2009 | 2C CD8+ T cell-vesicle binding; stronger effect = lower value | 0.068% of 330,000 active;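 active means response, share of CD8 T cells binding vesicles, and their 90th percentile fluorescence all below set limits, cut at about 80% in these data, passing the limit was not always enough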;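 further: values below 100% mean blocked vesicle binding to the CD8+ T cells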
#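 Assay system – 2C mouse CD8+ T cells · Also added – QL9-loaded Drosophila micro-vesicles · Timing – Cell–vesicle co-incubation 1.5 h at 37 °C, staining 20 min on ice · Signal – flow cytometry of vesicle-bound cells · Measure – percent CD8+ FL2 mean versus row control · Controls – Peptide-free naked vesicles (low) and QL9 vesicles with 0.7% DMSO vehicle (high)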
# An asterisk follows results filed as active; i = inactive; ? = inconclusive; nt = no result given. The full list was thinned out, with hits kept by preference.
SMILES,N-glyco inh,ALR inh,T cell modulator
Cn1c(O)c(/C=N/NC(=O)c2ccncc2)c(=O)[nH]c1=S,0.1,19.1,130.4
CN1C(=O)C(Cc2ccccc2)C(=O)N(C)C1=O,1.1,nt,nt
Cc1ccc2c(C)c3ccc4ccccc4c3c[n+]2c1,37.3*,nt,nt
CC(C)(C)C(=O)N1Cc2cc(-c3ccccc3)ccc2-n2nncc2C1,0.1,nt,nt
Oc1ccc(Cl)cc1,-1.0,nt,589.1
COc1cc(/C=C2\C(=O)NC(=O)N(c3ccccc3)C2=O)c([N+](=O)[O-])cc1OC,1.5,nt,nt
c1cc2c(cc1N1CCOCC1)CNCc1cnnn1-2,2.0,nt,nt
c1ccc(Nc2ccc(Nc3ccccc3)cc2)cc1,0.6,98.4*,658.6
Cc1cc(C)nc(N2Cc3ccccc3C2=N)n1,37.1*,-2.0,502.6
CC1([N+](=O)[O-])COP(=O)(NC2CC2)OC1 (configuration not stated),-0.1,nt,nt
O=S(=O)(c1ccccc1)N1CCCCC1c1cccnc1 (configuration not stated),0.7,-7.6,151.9
CCN(CC)c1ccc(CNCCc2ccccc2F)cc1,11.4,98.7*,310.2
O=C(Nc1cc(Cl)cc(Cl)c1)N1Cc2ccccc2-n2nncc2C1,1.1,nt,nt
CCOC(=O)c1ccccc1NC(=O)c1c(O)[nH]c(=O)[nH]c1=O,2.5,13.8,548.2
CN(C)c1ccc(/C=C/C=C2/C(=O)NC(=O)N(c3ccccc3)C2=O)cc1,0.9,nt,nt
CCC1CN1P(=S)(N1CC1CC)N1CC1CC (configuration not stated),-0.3,nt,nt
Oc1ccc(CC2CC3CCN2CC3)cc1O (configuration not stated),2.9,99.1*,600.4
C=CCN1C(=O)c2ccccc2Sc2ccc(C(=O)N3CCC4(CC3)OCCO4)cc21,-0.7,3.7,427.4
CCOP(=O)(/C=C(\Cl)c1ccccc1)C(O)c1ccc(F)cc1 (configuration not stated),-0.1,-0.9,281.9
Cc1cccc(N2C(=O)NC(=O)/C(=C/c3ccc([N+](=O)[O-])o3)C2=O)c1,nt,-58.6,339.2
CCCCCn1c(=O)c(C(=O)Nc2nc(CC(=O)OCC)cs2)c(O)c2ccccc21,2.1,-1.9,377.4
Cc1cc(N2CCOCC2)ccc1/C=C1\C(=O)NC(=O)N(c2ccccc2)C1=O,3.5,14.0,421.9
CCCOc1ccccc1OCC(=O)N1CCN(CC(=O)N2CCOCC2)CC1,1.4,nt,nt
CN1C(=O)N(C)C(=O)C2(Cc3c(ccc4ccccc34)N(C)C2)C1=O,nt,98.8*,573.0
O=C(Cc1ccccc1)Oc1cccc(-n2cnnn2)c1,0.7,97.9*,796.0
SMILES,N-glyco inh,ALR inh,T cell modulator
O=C(c1ccc2c(c1)N(Cc1ccccc1)CCS2)N1CCC2(CC1)OCCO2,7.3,84.7*,710.1
CN1C(=O)/C(=C/C=C/c2ccco2)C(=O)NC1=S,0.3,8.1,66.3
Cc1ccc(N2C(=O)NC(=O)/C(=C\C=C\c3ccco3)C2=O)cc1,42.2*,54.6,104.5
Cc1ccc(-c2nc(N(C)C3CCN(C)CC3)c3ccccc3n2)cc1,48.8*,-61.4,349.1
O=C(Cc1ccccc1)Oc1cccc(N2C(=O)CCC2=O)c1,0.8,-8.5,369.4
CCOC(=O)c1ccccc1NC(=O)c1c(O)[nH]c(=S)[nH]c1=O,-0.2,91.6*,nt
O=C(Nc1ccc(F)c([N+](=O)[O-])c1)N1C[C@H]2C[C@@H](C1)c1cccc(=O)n1C2,-0.6,0.0,604.0
CN1CCN(c2ccc(N)cc2Cl)CC1,-1.5,89.8*,205.9
CCOP(=O)(OCC)C(O)c1ccc(N(C)C)cc1 (configuration not stated),-0.6,86.3*,458.7
CCCCn1c(O)c(/C=N/NC(=O)c2ccncc2)c(=O)[nH]c1=S,-0.3,98.8*,538.7
CN1CCC(N(C)c2ncnc3ccc(Br)cc23)CC1,-4.6,nt,nt
Oc1ccc(C(=C(Cl)Cl)c2ccc(O)cc2)cc1,nt,86.1*,231.1
O=C1NC(=O)N(c2ccccc2)C(=O)/C1=C/C=C/c1ccco1,28.7*,97.2*,248.6
CCOC(=O)c1ccc(NC(=O)N2C[C@@H]3C[C@@H](C2)c2cccc(=O)n2C3)cc1,3.6,-5.2,165.3
COc1ccc(C(=O)CC2(CC(=O)c3ccc(OC)cc3)C(=O)N(C)C(=O)N(C)C2=O)cc1,-0.7,19.3,237.5
COC(=O)C1=C(c2c(C)noc2C)C[C@@H]2CC[C@H]1N2C(=O)N1CCCC1,3.2,1.6,i
CN1C(=O)c2ccccc2NC(=O)C1Cc1ccccc1 (configuration not stated),-2.0,97.5*,73.2
COC(=O)C1=C(c2ccc(C(C)=O)cc2)C[C@@H]2CC[C@H]1N2C(=O)NCCOc1ccccc1Cl,-3.2,0.2,602.2
COC(=O)C1=C(c2ccccc2)C[C@@H]2CC[C@H]1N2C,0.1,6.1,572.1
Cc1c(CCC(=O)N2C[C@H]3C[C@@H](C2)c2cccc(=O)n2C3)c(=O)oc2c(C)c(O)ccc12,-0.6,nt,nt
CN1CCN(c2ccc(Cl)cc2N)CC1,-3.6,10.2,249.1
CNC(=O)Oc1ccc(N(C)C)cc1C(C)C,2.1,92.2*,148.1
Nc1ccc(S(=O)(=O)N2CCCCC2c2cccnc2)cc1 (configuration not stated),-0.1,90.1*,392.9
CC1(C)CC2CCC(O)C2C(CCO)N1 (configuration not stated),0.6,nt,nt
Cc1c(CC(=O)N2C[C@H]3C[C@@H](C2)c2cccc(=O)n2C3)c(=O)oc2c(C)c(O)ccc12,0.8,89.4*,258.2
SMILES,N-glyco inh,ALR inh,T cell modulator
COC(=O)C1=C(c2ccc3ccccc3c2)C[C@@H]2CC[C@H]1N2C(=O)NC1CCCCC1,-3.6,-1.8,382.5
CN(C)CCSC1c2ccccc2CSc2ccccc21 (configuration not stated),-4.3,-3.7,324.7
Oc1ccc(C[C@H]2NCCc3cc(O)c(O)cc32)cc1O,-2.5,99.4*,290.6
CNC(=O)Oc1cccc2ccccc12,0.7,-26.9,136.9
Cc1ccc(N2Cc3ccccc3C2=N)cc1[N+](=O)[O-],1.3,-6.8,224.2
CCOP(=O)(OCC)C(O)c1ccc(Br)cc1 (configuration not stated),0.4,-8.4,325.6
Cc1ccc(CNCCc2ccccc2F)cc1,-0.8,-4.3,368.4
CC(=O)NC1=C(N2CC2C)C(=O)C(NC(C)=O)=C(N2CC2C)C1=O (configuration not stated),-0.2,nt,nt
COC(=O)N1Cc2ccccc2-n2nncc2C1,2.1,nt,nt
CSc1nc(C)c(Br)c(N2CC2)n1,0.5,nt,nt
CC1(O)CCN2C(=O)CCc3cccc1c32 (configuration not stated),-5.7,97.4*,714.5
O=[N+]([O-])c1ccc(Nc2ccccc2)cc1,-3.9,24.5,172.3
O=C1C2CCN(CC2)C1Cc1ccccc1O (configuration not stated),nt,13.6,181.9
COc1cc(/C=C2\C(=O)NC(=O)N(c3ccccc3)C2=O)cc(OC)c1O,-1.2,91.0*,153.1
O=C1NC(=O)N(Cc2ccccc2)C(=O)/C1=C\C=C\c1ccco1,?,19.1,265.4
Cc1cccc(N2C(=O)NC(=O)/C(=C\C=C\c3ccco3)C2=O)c1,42.0*,63.9,64.9
